Key:
[1] = reported; ref Wohnsland and Faller [2001]; cited from earlier work
C8B4 murine microglia = assay: On cell polarization assay; type: cell-based; settings: 1 μg/mL LPS, ligand at EC50 added 1 h after LPS, 24 h
Outline: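 C8B4 microglia were seeded at 20,000 cells/well in DMEM with 10% FBS, then switched to 1% FBS the next day. On day 3, LPS was added (final 1 μg/mL), followed 1 h later by the test compound in LPS-containing medium. After 24 h, cells were given anti-CD16/32 or anti-CD206 antibody (2 μg/mL, 2 h), then a SULFO-TAG secondary (2 h). The electrochemiluminescence read-out was normalized to LPS control and analyzed by ANOVA.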

CB2 = CB2 (Homo sapiens, UniProt P34972); assay: ACTOne cell-based cAMP assay in HEK-CNG+CB2 cells; settings: HEK-CNG+CB2, control agonist
parental HEK-CNG cells = assay: ACTOne cell-based cAMP assay in parental HEK-CNG cells; parameters: species or system human
CB1 = CB1 (Homo sapiens, UniProt P21554); assay: ACTOne cell-based cAMP assay in HEK-CNG+CB1 cells; settings: HEK-CNG+CB1, control agonist
Sequence of CB1 (P21554 whole entry): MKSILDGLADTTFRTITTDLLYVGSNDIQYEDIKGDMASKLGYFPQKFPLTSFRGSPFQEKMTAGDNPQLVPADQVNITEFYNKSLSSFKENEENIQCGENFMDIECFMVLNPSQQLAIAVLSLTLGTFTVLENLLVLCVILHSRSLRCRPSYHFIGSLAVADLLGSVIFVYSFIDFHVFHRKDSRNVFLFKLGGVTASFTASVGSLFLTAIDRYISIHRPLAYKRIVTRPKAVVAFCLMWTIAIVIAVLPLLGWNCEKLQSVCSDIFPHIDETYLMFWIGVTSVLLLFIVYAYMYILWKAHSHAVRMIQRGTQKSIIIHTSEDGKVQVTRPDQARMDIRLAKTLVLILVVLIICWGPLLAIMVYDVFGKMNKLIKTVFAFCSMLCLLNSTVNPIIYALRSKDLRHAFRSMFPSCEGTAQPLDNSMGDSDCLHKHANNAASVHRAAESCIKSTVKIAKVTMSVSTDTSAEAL

Sequence of CB2 (P34972 whole entry): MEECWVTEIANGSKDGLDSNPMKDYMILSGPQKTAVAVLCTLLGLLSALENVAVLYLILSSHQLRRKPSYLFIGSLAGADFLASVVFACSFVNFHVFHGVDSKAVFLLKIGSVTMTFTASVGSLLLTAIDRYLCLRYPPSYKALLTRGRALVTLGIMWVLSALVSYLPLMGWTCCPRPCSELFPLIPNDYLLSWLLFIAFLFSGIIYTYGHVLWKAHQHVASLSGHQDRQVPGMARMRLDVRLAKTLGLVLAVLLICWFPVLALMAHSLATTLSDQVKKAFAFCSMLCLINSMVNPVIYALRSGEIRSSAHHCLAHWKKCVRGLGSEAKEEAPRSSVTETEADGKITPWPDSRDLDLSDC

Molecule | CD16/32 (M1 marker) expression compared to LPS control (C8B4 murine microglia) | CD206 (M2 marker) expression compared to LPS control (C8B4 murine microglia) | further results
CN1C(C(=O)Nc2ccccn2)=C(O)c2ccccc2S1(=O)=O [piroxicam] | – | – | Absorbed in humans [1]: 90–100%
CCCCCCC(C)(C)c1cc(OC)c([C@@H]2C=C(CO)[C@@H]3C[C@H]2C3(C)C)c(OC)c1 [HU 308] | only HU 308 did so significantly (P < 0.001) | significantly decreased CD206 | –
CCCCCCC(C)(C)c1ccc([C@@H]2C[C@H](O)CC[C@H]2CCCO)c(O)c1 [CP 55,940, 2-[(1R,2R,5R)-5-hydroxy-2-(3-hydroxypropyl)cyclohexyl]-5-(2-methyloctan-2-yl)phenol] | – | – | Average reduction in cAMP response (CB2): 90%; Change in cAMP-driven fluorescence / cAMP response (parental HEK-CNG cells): no response was observed; Average reduction in cAMP response (CB1): 90%
CCCC(C)(C)c1ccc2c(c1)OC(C)(C)[C@@H]1CC=C(C)C[C@@H]21 [JWH 133] | decreased CD16/32 expression compared to LPS controls | significantly decreased CD206 | –
SR 144528 | also decreased CD16/32 expression in comparison to LPS control | significantly increased CD206 | –

Source: PMC4506688 (Pharmacology Research & Perspectives, 2015)
